From ChEMBL document CHEMBL1159052 (Bioorg Med Chem, 2010)

Legend:
[1] = molecular target: Synaptic vesicular amine transporter (Homo sapiens, UniProt Q05940); assay: Binding affinity to VMAT2 receptor
[2] = molecular target: T1, Synaptic vesicular amine transporter (Rattus norvegicus, UniProt Q01827); assay: Displacement of [3H]MTBZ from VMAT2 in rat whole brain vesicles by liquid scintillation spectrophotometry
How it was run: (§1)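 Vesicles came from rat whole brain minus cerebellum, by hypotonic lysis and 100,000g pelleting, in HEPES/potassium-tartrate/MgSO4 buffer at pH 7.5, 15 μg protein per 100 μl. Final radioligand was 3 nM [3H]MTBZ or [3H]DTBZ, run in duplicate. Samples were filtered on PEI-soaked GF/B. Ki values come from at least four independent experiments.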

[3] = molecular target: T2, Neuronal acetylcholine receptor; alpha4/beta2 (Rattus norvegicus, UniProt P09483+P12390); assay: Displacement of [3H]nicotine from alpha4beta2 nAChR in rat brain homogenate by liquid scintillation spectrophotometry; type: tissue-based
T2 sequence (P09483 whole entry): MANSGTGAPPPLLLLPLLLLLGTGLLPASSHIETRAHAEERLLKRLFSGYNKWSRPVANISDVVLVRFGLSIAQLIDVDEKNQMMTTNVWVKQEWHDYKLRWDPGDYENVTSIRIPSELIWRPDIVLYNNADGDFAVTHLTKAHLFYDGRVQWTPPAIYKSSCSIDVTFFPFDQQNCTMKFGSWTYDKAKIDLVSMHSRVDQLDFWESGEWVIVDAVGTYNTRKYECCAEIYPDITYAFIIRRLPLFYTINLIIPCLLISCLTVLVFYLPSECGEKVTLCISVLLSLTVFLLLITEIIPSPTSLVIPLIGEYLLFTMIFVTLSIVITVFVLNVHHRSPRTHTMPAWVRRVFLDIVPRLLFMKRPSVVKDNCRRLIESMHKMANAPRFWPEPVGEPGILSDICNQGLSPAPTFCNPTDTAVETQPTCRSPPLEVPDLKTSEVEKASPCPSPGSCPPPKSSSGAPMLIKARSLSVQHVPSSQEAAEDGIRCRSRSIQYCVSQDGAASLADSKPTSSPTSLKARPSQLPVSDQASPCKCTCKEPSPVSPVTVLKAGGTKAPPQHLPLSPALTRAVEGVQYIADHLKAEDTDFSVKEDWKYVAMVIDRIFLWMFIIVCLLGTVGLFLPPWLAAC
T2 sequence (P12390 whole entry): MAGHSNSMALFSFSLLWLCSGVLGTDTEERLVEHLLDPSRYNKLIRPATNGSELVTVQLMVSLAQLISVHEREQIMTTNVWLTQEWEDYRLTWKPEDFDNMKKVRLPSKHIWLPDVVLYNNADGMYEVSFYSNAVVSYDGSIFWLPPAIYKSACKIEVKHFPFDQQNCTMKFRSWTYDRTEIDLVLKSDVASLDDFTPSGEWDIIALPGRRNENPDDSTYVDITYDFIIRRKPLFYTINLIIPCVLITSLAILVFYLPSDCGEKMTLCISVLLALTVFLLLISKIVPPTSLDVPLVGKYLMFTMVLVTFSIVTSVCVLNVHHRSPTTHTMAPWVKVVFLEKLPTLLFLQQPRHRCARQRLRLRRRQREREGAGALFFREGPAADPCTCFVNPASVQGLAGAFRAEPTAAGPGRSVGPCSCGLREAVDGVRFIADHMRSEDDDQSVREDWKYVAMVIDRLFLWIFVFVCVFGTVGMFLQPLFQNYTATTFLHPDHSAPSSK
How it was run: (§2)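 Membranes came from whole brain minus cortex and cerebellum, washed in Krebs-HEPES buffer at pH 7.5, 100–140 μg protein per tube. IC50 came from a curve fit; Ki by Cheng-Prusoff. At least four experiments, each in duplicate.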

[4] = molecular target: Sodium-dependent dopamine transporter (Rattus norvegicus, UniProt P23977); assay: Inhibition of [3H]DA uptake at DAT in rat brain striatal synaptosomes by liquid scintillation spectrophotometry; type: subcellular
Sodium-dependent dopamine transporter, sequence (P23977 whole entry): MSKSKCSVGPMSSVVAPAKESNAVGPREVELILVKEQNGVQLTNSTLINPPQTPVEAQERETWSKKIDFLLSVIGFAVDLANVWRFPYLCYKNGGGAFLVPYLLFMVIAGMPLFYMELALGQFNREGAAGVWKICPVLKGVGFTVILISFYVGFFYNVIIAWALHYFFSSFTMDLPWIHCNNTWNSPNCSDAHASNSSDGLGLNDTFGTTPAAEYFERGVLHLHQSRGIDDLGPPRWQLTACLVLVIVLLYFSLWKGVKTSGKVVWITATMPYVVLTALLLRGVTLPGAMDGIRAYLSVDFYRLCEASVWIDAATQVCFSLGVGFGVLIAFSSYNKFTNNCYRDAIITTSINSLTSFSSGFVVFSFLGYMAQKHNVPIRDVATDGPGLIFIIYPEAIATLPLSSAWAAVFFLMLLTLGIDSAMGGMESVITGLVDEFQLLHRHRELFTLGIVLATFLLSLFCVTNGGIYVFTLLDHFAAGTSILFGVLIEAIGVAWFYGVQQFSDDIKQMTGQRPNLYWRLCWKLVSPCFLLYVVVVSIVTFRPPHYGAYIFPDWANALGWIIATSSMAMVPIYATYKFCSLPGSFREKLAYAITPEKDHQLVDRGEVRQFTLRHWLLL
How it was run: (§3)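 Synaptosomes were striatal for [3H]DA and hippocampal for [3H]5-HT, as P2 pellets in oxygenated Krebs with pargyline and ascorbate (pH 7.4), protein 400 μg/ml. Drug at […] was preincubated 10 min at 34 °C, then 10 nM tritiated substrate was added for 10 min. Uptake was stopped with ice-cold buffer and filtered on GF/B. Nonspecific uptake used 10 μM nomifensine (DA) or 10 μM fluoxetine (5-HT). Duplicates; IC50 by curve fit; Ki by Cheng-Prusoff.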

[5] = molecular target: Sodium-dependent serotonin transporter (Rattus norvegicus, UniProt P31652); assay: Inhibition of [3H]5HT uptake at SERT in rat brain hippocampal synaptosomes by liquid scintillation spectrophotometry; type: subcellular, Hippocampus; how it was run: as §3
Sodium-dependent serotonin transporter, sequence (P31652 whole entry): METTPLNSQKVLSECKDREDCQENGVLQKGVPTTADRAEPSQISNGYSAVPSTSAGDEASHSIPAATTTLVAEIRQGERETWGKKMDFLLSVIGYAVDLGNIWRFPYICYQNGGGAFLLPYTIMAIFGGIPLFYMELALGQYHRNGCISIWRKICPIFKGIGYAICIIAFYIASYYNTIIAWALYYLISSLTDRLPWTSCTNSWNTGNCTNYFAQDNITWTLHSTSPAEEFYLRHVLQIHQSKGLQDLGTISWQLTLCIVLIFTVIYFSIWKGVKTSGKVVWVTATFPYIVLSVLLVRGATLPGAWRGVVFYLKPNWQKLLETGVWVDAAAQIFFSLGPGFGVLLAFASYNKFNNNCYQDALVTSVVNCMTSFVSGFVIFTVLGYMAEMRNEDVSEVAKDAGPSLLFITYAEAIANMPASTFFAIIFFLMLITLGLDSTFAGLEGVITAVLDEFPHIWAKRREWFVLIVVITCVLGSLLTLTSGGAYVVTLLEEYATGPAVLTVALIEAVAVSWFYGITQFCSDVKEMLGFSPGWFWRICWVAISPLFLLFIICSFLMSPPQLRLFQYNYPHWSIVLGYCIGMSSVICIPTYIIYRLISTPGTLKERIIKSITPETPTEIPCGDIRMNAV

[6] = Displacement of [3H]MLA from alpha7 nAChR in rat brain homogenate by liquid scintillation spectrophotometry; type: tissue-based; how it was run: as §2
[7] = molecular target: T1, Synaptic vesicular amine transporter; assay: Displacement of [3HDTBZ from VMAT2 in rat whole brain vesicles by liquid scintillation spectrophotometry
How it was run: as §1, with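 “duplicate. […]” for “duplicate.”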

[8] = molecular target: T2, Neuronal acetylcholine receptor; alpha4/beta2; assay: Antagonist activity at alpha4beta2 nAChR in rat brain synaptosomes assessed as inhibition of nicotine-induced 86Rb+ efflux by liquid scintillation spectrophotometry; type: functional, subcellular

T1 sequence (Q01827 whole entry): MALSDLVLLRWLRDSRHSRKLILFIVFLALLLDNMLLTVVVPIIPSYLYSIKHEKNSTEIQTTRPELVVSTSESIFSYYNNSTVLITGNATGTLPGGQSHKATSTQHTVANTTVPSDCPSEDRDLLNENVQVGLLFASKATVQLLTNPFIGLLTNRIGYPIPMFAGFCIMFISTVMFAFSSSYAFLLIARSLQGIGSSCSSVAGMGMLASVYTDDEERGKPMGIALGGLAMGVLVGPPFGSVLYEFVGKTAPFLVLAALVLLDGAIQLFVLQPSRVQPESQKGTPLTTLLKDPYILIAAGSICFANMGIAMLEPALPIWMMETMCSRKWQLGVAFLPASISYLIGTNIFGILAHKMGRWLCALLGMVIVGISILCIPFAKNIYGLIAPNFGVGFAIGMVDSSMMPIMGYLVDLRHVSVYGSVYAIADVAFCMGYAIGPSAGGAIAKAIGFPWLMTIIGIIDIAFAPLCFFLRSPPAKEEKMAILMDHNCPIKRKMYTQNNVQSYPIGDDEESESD
Synaptic vesicular amine transporter (Homo sapiens, UniProt Q05940), sequence (Q05940 whole entry): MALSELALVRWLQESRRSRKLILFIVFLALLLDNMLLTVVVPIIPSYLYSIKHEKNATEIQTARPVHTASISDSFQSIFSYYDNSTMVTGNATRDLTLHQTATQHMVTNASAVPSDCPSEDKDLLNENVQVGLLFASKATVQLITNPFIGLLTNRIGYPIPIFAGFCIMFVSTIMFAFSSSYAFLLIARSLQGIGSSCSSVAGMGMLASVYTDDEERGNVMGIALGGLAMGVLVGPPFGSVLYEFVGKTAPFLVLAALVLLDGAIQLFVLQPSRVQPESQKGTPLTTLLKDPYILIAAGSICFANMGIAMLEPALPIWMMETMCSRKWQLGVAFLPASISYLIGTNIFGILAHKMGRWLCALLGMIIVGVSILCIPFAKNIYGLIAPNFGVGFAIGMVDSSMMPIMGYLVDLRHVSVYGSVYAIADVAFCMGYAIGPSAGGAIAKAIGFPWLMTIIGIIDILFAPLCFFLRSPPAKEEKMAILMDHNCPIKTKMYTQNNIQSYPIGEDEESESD

| SMILES | Ki [1] | Ki [2] | Ki [3] | Ki [4] | Ki [5] | Ki [6] | Ki [7] | IC50 [8] |
| --- | --- | --- | --- | --- | --- | --- | --- | --- |
| CN1[C@@H](CCc2cccc3ccccc23)CCC[C@H]1CCc1cccc2ccccc12 | 0.63 µM |  |  |  |  |  |  |  |
| Cc1ccc(C(=O)O[C@@H](C[C@@H]2CCC[C@H](CC(=O)c3ccccc3)N2C)c2ccccc2)cc1 |  | 1.76 µM | 1.62 µM | 2.06 µM | 1.51 µM | > 100 µM |  |  |
| CN1[C@@H](CC(=O)c2ccccc2)CCC[C@H]1C[C@H](OS(=O)(=O)c1ccc2ccccc2c1)c1ccccc1 |  |  | 0.01 µM | 13.4 µM | 5.06 µM | 18.5 µM | 2.48 µM |  |
| COc1ccc(C(=O)O[C@@H](C[C@@H]2CCC[C@H](CC(=O)c3ccccc3)N2C)c2ccccc2)cc1 |  | 2.98 µM | 19.3 µM | 3.8 µM | 2.04 µM | 18.4 µM |  |  |
| CN1[C@@H](CC(=O)c2ccccc2)CCC[C@H]1C[C@H](OS(=O)(=O)c1cccc2ccccc12)c1ccccc1 |  |  | 0.017 µM | 4.14 µM | 34.5 µM | > 100 µM | 4.12 µM |  |
| CN1[C@@H](CC(=O)c2ccccc2)CCC[C@H]1C[C@H](OS(=O)(=O)c1cccs1)c1ccccc1 |  |  | 0.013 µM | 19.9 µM | 18.1 µM | 53.8 µM | 4.23 µM |  |
| CN1[C@@H](CC(=O)c2ccccc2)CCC[C@H]1C[C@H](OC(=O)c1cccs1)c1ccccc1 |  | 6.37 µM | 0.86 µM | 3.02 µM | 9.7 µM | 36.2 µM |  |  |
| CC(C)C(=O)OC(C[C@@H]1CCCC(CC(=O)c2ccccc2)N1C)c1ccccc1 (single isomer, unassigned) |  | 2.61 µM | 0.06 µM | 2.38 µM | 1.06 µM | > 100 µM |  |  |
| CN1C(CC(=O)c2ccccc2)CCC[C@H]1CC(OS(=O)(=O)c1ccccc1)c1ccccc1 (single isomer, unassigned) |  |  | 0.008 µM | 10.7 µM | 37.3 µM | 34.8 µM | 3.5 µM | 1.6 µM |
| CC(=O)OC(C[C@@H]1CCCC(CC(=O)c2ccccc2)N1C)c1ccccc1 (single isomer, unassigned) |  | 8.05 µM | 0.07 µM | 4.64 µM | 31.4 µM | > 100 µM |  |  |
| Cc1ccc(S(=O)(=O)OC(C[C@@H]2CCCC(CC(=O)c3ccccc3)N2C)c2ccccc2)cc1 (single isomer, unassigned) |  |  | 0.005 µM | 29.1 µM | 16.2 µM | 18 µM | 10.8 µM | 0.002 µM |
| CCC(=O)OC(C[C@@H]1CCCC(CC(=O)c2ccccc2)N1C)c1ccccc1 (single isomer, unassigned) |  | 4.75 µM | 0.15 µM | 6.88 µM | 4.87 µM | 8.86 µM |  |  |
| CCCC(=O)OC(C[C@@H]1CCCC(CC(=O)c2ccccc2)N1C)c1ccccc1 (single isomer, unassigned) |  | 3.38 µM | 0.5 µM | 4.82 µM | 12.2 µM | > 100 µM |  |  |
| CN1C(CC(=O)c2ccccc2)CCC[C@H]1CC(OS(=O)(=O)c1ccc(Cl)cc1)c1ccccc1 (single isomer, unassigned) |  |  | 0.016 µM | 10.8 µM | 4.38 µM | > 100 µM | 3.24 µM |  |
| CN1C(CC(=O)c2ccccc2)CCC[C@H]1CC(OS(=O)(=O)c1ccc(F)cc1)c1ccccc1 (single isomer, unassigned) |  |  | 0.012 µM | 17.9 µM | 4.68 µM | 24.2 µM | 3 µM |  |
| CN1C(CC(=O)c2ccccc2)CCC[C@H]1CC(OS(=O)(=O)c1ccc([N+](=O)[O-])cc1)c1ccccc1 (single isomer, unassigned) |  |  | 0.013 µM | 19.9 µM | 18.1 µM | 53.8 µM | 4.23 µM |  |
| CC(C)S(=O)(=O)OC(C[C@@H]1CCCC(CC(=O)c2ccccc2)N1C)c1ccccc1 (single isomer, unassigned) |  |  | 0.015 µM | 4.6 µM | 16.1 µM | 47.7 µM | 2.09 µM |  |
| CN1C(CC(=O)c2ccccc2)CCC[C@H]1CC(OC(=O)c1ccccc1)c1ccccc1 (single isomer, unassigned) |  | 1.53 µM | 2.87 µM | 2.31 µM | 2.07 µM | > 100 µM |  | 0.85 µM |
| CCCCS(=O)(=O)OC(C[C@@H]1CCCC(CC(=O)c2ccccc2)N1C)c1ccccc1 (single isomer, unassigned) |  |  | 0.011 µM | 11.8 µM | 5.16 µM | 41 µM | 1.98 µM |  |
| CN1C(CC(=O)c2ccccc2)CCC[C@H]1CC(OS(=O)(=O)Cc1ccccc1)c1ccccc1 (single isomer, unassigned) |  |  | 0.013 µM | 14.7 µM | 4.52 µM | 46.6 µM | 3.98 µM |  |
